In ChEMBL document CHEMBL1156302, “Discovery of a synthetic dual inhibitor of HIV and HCV infection based on a tetrabutoxy-calix[4]arene scaffold” (Bioorg Med Chem Lett, 2010):
Calls of active or inactive are those of the source. The rule behind the calls is not given here.

Tests used:
[1] = system: CCRF-CEM; assay: Cytotoxicity against HCV infected human CEM cells; type: cell-based
[2] = system: Hepatitis C virus; assay: Antiviral activity against HCV infected in human CEM cells assessed as inhibition of viral replication; type: functional, organism-based, Hepacivirus hominis; details: CCRF-CEM
[3] = system: Human immunodeficiency virus 1; assay: Antiviral activity against HIV1 infected in human MT2 cells; type: functional, organism-based; details: Human immunodeficiency virus 1, MT2
[4] = system: MT2; assay: Cytotoxicity against human MT2 cells; type: cell-based
Summary of the method: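 Cell toxicity was measured in MT-2 human T cells bearing HTLV-1 and expressed as ID50.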

[5] = Inhibition of VEGF binding to VEGFR
[6] = Inhibition of PDGF binding to PDGFR
[7] = system: Human alphaherpesvirus 2; assay: Antiviral activity against HSV2 assessed as inhibition of viral replication; type: functional, organism-based
[8] = system: Human alphaherpesvirus 1; assay: Antiviral activity against HSV1 assessed as inhibition of viral replication; type: functional, organism-based
[9] = system: Human immunodeficiency virus 1; assay: Antiviral activity against HIV1 infected in human TZM-bl cells; type: functional, organism-based
Summary of the method: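 Host cells were TZM-bl, a HeLa line carrying firefly luciferase driven by an HIV promoter.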

[10] = system: Human immunodeficiency virus 1; assay: Antiviral activity against HIV1 infected in human CEMx174 cells; type: functional, organism-based
[11] = system: Hepatitis B virus; assay: Antiviral activity against HBV assessed as inhibition of viral replication; type: functional, organism-based

Molecule O=C(O)c1cc2c(OCc3ccccc3)c(c1)Cc1cc(C(=O)O)cc(c1OCc1ccccc1)Cc1cc(C(=O)O)cc(c1OCc1ccccc1)Cc1cc(C(=O)O)cc(c1OCc1ccccc1)C2 has an IC50 [1] of 50 µM, an IC50 [2] greater than 50 µM and an IC50 [3] of 37.1 µM. The IC50 [4] was greater than 50 µM.
For O=C(O)c1cc2c(O)c(c1)Cc1cc(C(=O)O)cc(c1O)Cc1cc(C(=O)O)cc(c1O)Cc1cc(C(=O)O)cc(c1O)C2, the IC50 [1] was greater than 50 µM, the IC50 [2] was greater than 50 µM and the IC50 [3] was greater than 50 µM. The IC50 [4] was greater than 50 µM.
CCCCOc1c2cc(C(=O)Nc3cc(C(=O)O)cc(C(=O)NC4CCCCC4)c3)cc1Cc1cc(C(=O)Nc3cc(C(=O)O)cc(C(=O)NC4CCCCC4)c3)cc(c1OCCCC)Cc1cc(C(=O)Nc3cc(C(=O)O)cc(C(=O)NC4CCCCC4)c3)cc(c1OCCCC)Cc1cc(C(=O)Nc3cc(C(=O)O)cc(C(=O)NC4CCCCC4)c3)cc(c1OCCCC)C2 showed an IC50 [1] greater than 50 µM, an IC50 [2] of 4.1 µM and an IC50 [5] greater than 10 µM. For the same molecule, the IC50 [3] was greater than 50 µM, the IC50 [4] was greater than 50 µM and the IC50 [6] was 0.29 µM.
Work on CCCCOc1c2cc(C(=O)O)cc1Cc1cc(C(=O)O)cc(c1OCCCC)Cc1cc(C(=O)O)cc(c1OCCCC)Cc1cc(C(=O)O)cc(c1OCCCC)C2 yielded an IC50 [2] of 30.1 µM, an IC50 [3] of 2.9 µM and an IC50 [4] of 13 µM.
Work on O=C(O)c1cc(NC(=O)c2cc3c(O)c(c2)Cc2cc(C(=O)Nc4cc(C(=O)O)cc(C(=O)O)c4)cc(c2O)Cc2cc(C(=O)Nc4cc(C(=O)O)cc(C(=O)O)c4)cc(c2O)Cc2cc(C(=O)Nc4cc(C(=O)O)cc(C(=O)O)c4)cc(c2O)C3)cc(C(=O)O)c1 yielded an IC50 [2] greater than 50 µM, an IC50 [3] of 6.7 µM and an IC50 [4] greater than 50 µM.
For O=C(O)c1cc(NC(=O)c2cc3c(OCc4ccccc4)c(c2)Cc2cc(C(=O)Nc4cc(C(=O)O)cc(C(=O)O)c4)cc(c2OCc2ccccc2)Cc2cc(C(=O)Nc4cc(C(=O)O)cc(C(=O)O)c4)cc(c2OCc2ccccc2)Cc2cc(C(=O)Nc4cc(C(=O)O)cc(C(=O)O)c4)cc(c2OCc2ccccc2)C3)cc(C(=O)O)c1, the IC50 [1] was 0.46 µM, the IC50 [2] was 1.4 µM and the IC50 [3] was 0.3 µM. The IC50 [4] was 18 µM.
Molecule CCCCOc1c2cc(C(=O)N[C@@H](CCC(=O)O)C(=O)O)cc1Cc1cc(C(=O)N[C@@H](CCC(=O)O)C(=O)O)cc(c1OCCCC)Cc1cc(C(=O)N[C@H](CCC(=O)O)C(=O)O)cc(c1OCCCC)Cc1cc(C(=O)N[C@@H](CCC(=O)O)C(=O)O)cc(c1OCCCC)C2 has an IC50 [1] of 100 µM, an IC50 [2] of 4.1 µM and an IC50 [3] of 2.4 µM. The IC50 [4] was greater than 50 µM.
With CCCCOc1c2cc(C(=O)Nc3cc(C(=O)O)cc(C(=O)O)c3)cc1Cc1cc(C(=O)Nc3cc(C(=O)O)cc(C(=O)O)c3)cc(c1OCCCC)Cc1cc(C(=O)Nc3cc(C(=O)O)cc(C(=O)O)c3)cc(c1OCCCC)Cc1cc(C(=O)Nc3cc(C(=O)O)cc(C(=O)O)c3)cc(c1OCCCC)C2 the IC50 [1] was 50 µM, the IC50 [2] was 1.8 µM and the Activity [7] was “inactive”. For the same molecule, the Activity [8] was “inactive”, the Activity [9] was “Active” and the Activity [10] was “Active”. For the same molecule, the IC50 [5] was 4.96 µM, the IC50 [3] was 0.36 µM and the IC50 [4] was greater than 50 µM. For the same molecule, the IC50 [6] was 2.62 µM and the Activity [11] was “inactive”.
In the case of CCCCOc1c2cc(C(=O)NCCN)cc1Cc1cc(C(=O)NCCN)cc(c1OCCCC)Cc1cc(C(=O)NCCN)cc(c1OCCCC)Cc1cc(C(=O)NCCN)cc(c1OCCCC)C2, the IC50 [1] is reported as less than 12.5 µM, the IC50 [2] is reported as 5.7 µM and the IC50 [3] is reported as less than 16 µM. The IC50 [4] was 16 µM.
Work on CCCCOc1c2cc(C(=O)Nc3cc(C(=O)O)cc(C(=O)OCc4ccccc4)c3)cc1Cc1cc(C(=O)Nc3cc(C(=O)O)cc(C(=O)OCc4ccccc4)c3)cc(c1OCCCC)Cc1cc(C(=O)Nc3cc(C(=O)O)cc(C(=O)OCc4ccccc4)c3)cc(c1OCCCC)Cc1cc(C(=O)Nc3cc(C(=O)O)cc(C(=O)OCc4ccccc4)c3)cc(c1OCCCC)C2 yielded an IC50 [1] of 12.5 µM, an IC50 [2] of 25.6 µM and an IC50 [5] of 0.48 µM. It also gave an IC50 [3] greater than 50 µM, an IC50 [4] greater than 50 µM and an IC50 [6] of 0.19 µM.
